The text below walks through data of ChEMBL document CHEMBL2331542, “Synthesis and in vitro antibacterial activity of quinolone/naphthyridone derivatives containing 3-alkoxyimino-4-(methyl)aminopiperidine scaffolds” (2013).

In brackets after ≈: the same amount, converted by molar mass.

Holding throughout (format): functional
Assay [1] has as its system Staphylococcus epidermidis. The assay is described as follows: Antibacterial activity against methicillin-sensitive Staphylococcus epidermidis isolate 12-1. The gist of the method: (§1)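 MIC determined in vitro by a standard technique and defined as the lowest compound concentration giving complete inhibition of bacterial growth. The Gram-positive and Gram-negative panels were tested alongside gemifloxacin, levofloxacin and ciprofloxacin reference drugs.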

Assay [2] has as its system Staphylococcus aureus. The assay is described as follows: Antibacterial activity against methicillin-resistant Staphylococcus aureus isolate 12-15. The gist of the method: (§2)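 MIC determined in vitro by standard techniques, defined as the lowest compound concentration giving complete inhibition of bacterial growth. Gemifloxacin, levofloxacin and ciprofloxacin were tested alongside as reference drugs.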

Assay [3] has as its system Escherichia coli. The assay is described as follows: Antibacterial activity against extended-spectrum beta-lactamase-producing Escherichia coli isolate 12-1. The gist of the method: as §1
For assay [4], the system named is Klebsiella pneumoniae. The assay is described as follows: Antibacterial activity against Klebsiella pneumoniae isolate 12-4. The gist of the method:
as §1

The test system of assay [5] is Klebsiella pneumoniae. The assay is described as follows: Antibacterial activity against extended-spectrum beta-lactamase-producing Klebsiella pneumoniae isolate 12-2. A digest of the protocol: as §1
The subject of assay [6] is Staphylococcus epidermidis. The assay is described as follows: Antibacterial activity against methicillin-sensitive Staphylococcus epidermidis isolate 12-3. A digest of the protocol:
as §1

Assay [7] deals with Staphylococcus aureus. The assay is described as follows: Antibacterial activity against Staphylococcus aureus […]. The gist of the method:
as §1

Assay [8] has as its system Escherichia coli. The assay is described as follows: Antibacterial activity against Escherichia coli ATCC 25922. A digest of the protocol: as §1
Assay [9] deals with Klebsiella pneumoniae. The assay is described as follows: Antibacterial activity against Klebsiella pneumoniae isolate 12-2. The gist of the method:
as §1

In assay [10] the test system is Staphylococcus aureus. The assay is described as follows: Antibacterial activity against methicillin-sensitive Staphylococcus aureus isolate 12-7. A digest of the protocol:
as §1

Assay [11] deals with Pseudomonas aeruginosa. The assay is described as follows: Antibacterial activity against Pseudomonas aeruginosa ATCC 27853. The gist of the method: as §1
For assay [12], the system named is Escherichia coli. The assay is described as follows: Antibacterial activity against extended-spectrum beta-lactamase-producing Escherichia coli isolate 12-2. The gist of the method:
as §1

The test system of assay [13] is Staphylococcus epidermidis. The assay is described as follows: Antibacterial activity against methicillin-sensitive Staphylococcus epidermidis isolate 12-2. A digest of the protocol:
as §1

Assay [14] deals with Klebsiella pneumoniae. The assay is described as follows: Antibacterial activity against Klebsiella pneumoniae isolate 12-1. A digest of the protocol:
as §1

The test system of assay [15] is Escherichia coli. The assay is described as follows: Antibacterial activity against Escherichia coli isolate 12-5. A digest of the protocol: as §1
In assay [16] the test system is Staphylococcus aureus. The assay is described as follows: Antibacterial activity against methicillin-resistant Staphylococcus aureus isolate 12-13. A digest of the protocol: as §2
Assay [17] relates to Klebsiella pneumoniae. The assay is described as follows: Antibacterial activity against extended-spectrum beta-lactamase-producing Klebsiella pneumoniae isolate 12-4. A digest of the protocol:
as §1

For assay [18], the system named is Pseudomonas aeruginosa. The assay is described as follows: Antibacterial activity against Pseudomonas aeruginosa isolate 12-2. The gist of the method: as §1
In assay [19] the test system is Escherichia coli. The assay is described as follows: Antibacterial activity against Escherichia coli isolate 12-4. A digest of the protocol:
as §1

In assay [20] the test system is Staphylococcus epidermidis. The assay is described as follows: Antibacterial activity against methicillin-resistant Staphylococcus epidermidis isolate 12-5. The gist of the method:
as §2

In assay [21] the test system is Streptococcus pneumoniae. The assay is described as follows: Antibacterial activity against Streptococcus pneumoniae isolate 12-2. A digest of the protocol: as §1
The subject of assay [22] is Staphylococcus epidermidis. The assay is described as follows: Antibacterial activity against methicillin-resistant Staphylococcus epidermidis isolate 12-33. The gist of the method: as §2
For assay [23], the system named is Pseudomonas aeruginosa. The assay is described as follows: Antibacterial activity against Pseudomonas aeruginosa isolate 12-1. The gist of the method:
as §1

The subject of assay [24] is Escherichia coli. The assay is described as follows: Antibacterial activity against extended-spectrum beta-lactamase-producing Escherichia coli isolate 12-4. A digest of the protocol: as §1
Assay [25] has as its system Escherichia coli. The assay is described as follows: Antibacterial activity against Escherichia coli isolate 12-1. The gist of the method: as §1
Assay [26] relates to Staphylococcus epidermidis. The assay is described as follows: Antibacterial activity against methicillin-resistant Staphylococcus epidermidis isolate 12-35. The gist of the method: as §2
For assay [27], the system named is Klebsiella pneumoniae. The assay is described as follows: Antibacterial activity against extended-spectrum beta-lactamase-producing Klebsiella pneumoniae isolate 12-1. A digest of the protocol: as §1
Assay [28] has as its system Staphylococcus aureus. The assay is described as follows: Antibacterial activity against methicillin-sensitive Staphylococcus aureus isolate 12-6. A digest of the protocol:
as §1

Assay [29] concerns Staphylococcus aureus. The assay is described as follows: Antibacterial activity against methicillin-sensitive Staphylococcus aureus isolate 12-10. The gist of the method: as §1
Assay [30] deals with Streptococcus pneumoniae. The assay is described as follows: Antibacterial activity against Streptococcus pneumoniae isolate 12-5. A digest of the protocol: as §1
In assay [31] the test system is Staphylococcus aureus. The assay is described as follows: Antibacterial activity against methicillin-resistant Staphylococcus aureus isolate 12-3. The gist of the method: as §2

Broadly, the MIC is the lowest concentration that inhibits growth of the organism. Read a high MIC as a need for much substance. Regarding `CCn1cc(C(=O)O)c(=O)c2cc(F)c(N3CCC(NC)/C(=N/OC)C3)c(F)c21` (configuration not stated), the MIC in assay [1] is 0.5 µg/mL (≈ 1.22 µM); in [2], 1 µg/mL (≈ 2.45 µM); in [3], greater than 128 µg/mL; in assay [4], 1 µg/mL (≈ 2.45 µM); in assay [5] it was 32 µg/mL (≈ 78.4 µM); in assay [6], 0.5 µg/mL (≈ 1.22 µM). For the same compound, the MIC was 0.125 µg/mL (≈ 0.306 µM) in assay [7]; 0.5 µg/mL (≈ 1.22 µM) in assay [8]; 4 µg/mL (≈ 9.79 µM) in assay [9]; 1 µg/mL (≈ 2.45 µM) in assay [10]; 8 µg/mL (≈ 19.6 µM) in assay [11]; greater than 128 µg/mL in assay [12]. The MIC in [13] was 16 µg/mL (≈ 39.2 µM); in assay [14] it was 4 µg/mL (≈ 9.79 µM); in [15], greater than 128 µg/mL; in [16] it was 1 µg/mL (≈ 2.45 µM); in assay [17] it was 1 µg/mL (≈ 2.45 µM); in assay [18], 8 µg/mL (≈ 19.6 µM). The MIC in [19] is greater than 128 µg/mL; in [20] it was 0.5 µg/mL (≈ 1.22 µM); in [21] it was 1 µg/mL (≈ 2.45 µM); in assay [22] it was 8 µg/mL (≈ 19.6 µM); in [23] it was 8 µg/mL (≈ 19.6 µM); in assay [24], 128 µg/mL (≈ 313 µM). Besides, the minimal inhibitory concentration (MIC) worked out at 8 µg/mL (≈ 19.6 µM) in [25]; 0.5 µg/mL (≈ 1.22 µM) in assay [26]; 16 µg/mL (≈ 39.2 µM) in [27]; 0.5 µg/mL (≈ 1.22 µM) in assay [28]; 0.5 µg/mL (≈ 1.22 µM) in [29]; 1 µg/mL (≈ 2.45 µM) in [30]. For the same compound, in [31], the lowest concentration to inhibit growth (MIC) was 1 µg/mL (≈ 2.45 µM).

In the case of `O=C(O)c1cn(C2CC2)c2cc(N3CCNCC3)c(F)cc2c1=O` [CIPROFLOXACIN], the MIC in assay [1] was found to be 0.06 µg/mL (≈ 0.181 µM); in assay [4] it was 0.125 µg/mL (≈ 0.377 µM); in assay [5], 4 µg/mL (≈ 12.1 µM); in [6], 0.06 µg/mL (≈ 0.181 µM); in assay [7] it was 0.25 µg/mL (≈ 0.754 µM); in assay [9], 0.125 µg/mL (≈ 0.377 µM). In addition, the MIC in assay [10] worked out at 64 µg/mL (≈ 193 µM); in assay [13], 0.5 µg/mL (≈ 1.51 µM); in [14], 0.03 µg/mL (≈ 0.0905 µM); in [17] it was 4 µg/mL (≈ 12.1 µM); in assay [18] it was 16 µg/mL (≈ 48.3 µM); in assay [20], 0.015 µg/mL (≈ 0.0453 µM). The MIC was 0.015 µg/mL (≈ 0.0453 µM) in assay [22], 0.015 µg/mL (≈ 0.0453 µM) in assay [26], 2 µg/mL (≈ 6.04 µM) in assay [27] and 0.25 µg/mL (≈ 0.754 µM) in assay [29].

As for `C[C@H]1COc2c(N3CCN(C)CC3)c(F)cc3c(=O)c(C(=O)O)cn1c23.C[C@H]1COc2c(N3CCN(C)CC3)c(F)cc3c(=O)c(C(=O)O)cn1c23.O` [LEVOFLOXACIN], the MIC was found to be 0.25 µg/mL in [1]; 0.125 µg/mL in assay [2]; 16 µg/mL in assay [3]; 0.25 µg/mL in assay [4]; 8 µg/mL in [5]; 0.25 µg/mL in [6]. Besides, the MIC in assay [7] came to 0.125 µg/mL; in assay [9] it was 0.06 µg/mL; in [10] it was 32 µg/mL; in assay [12], 16 µg/mL; in assay [13], 0.25 µg/mL; in assay [14] it was 0.06 µg/mL. The MIC in [15] turned out to be 8 µg/mL; in assay [16] it was 0.125 µg/mL; in [17], 4 µg/mL; in assay [18], 16 µg/mL; in assay [19] it was 8 µg/mL; in assay [20] it was 0.125 µg/mL. Moreover, the MIC was found to be 0.125 µg/mL in assay [21]; 8 µg/mL in assay [22]; 0.125 µg/mL in assay [26]; 0.125 µg/mL in [28]; 0.06 µg/mL in [29]; 0.125 µg/mL in [30]. For the same compound, the lowest concentration to inhibit growth in [31] (MIC) was 0.125 µg/mL.
